Bioassay records as filed in PubChem BioAssay.
IDE cell activ – activators of human insulin-degrading enzyme in cells; P14735; HEK cells, FAbeta-B cleavage, fluorescence polarization; 0% vehicle, 100% cell-free pure enzyme wells; activation, % at 5.96 µM; actives 0.073% (n = 340,000); AID 493087;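 active means activation above the mean of all tested compounds plus 3 SD, set per screening campaign, cut at about 17% in these data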
Target sequence (P14735 whole entry, looked up): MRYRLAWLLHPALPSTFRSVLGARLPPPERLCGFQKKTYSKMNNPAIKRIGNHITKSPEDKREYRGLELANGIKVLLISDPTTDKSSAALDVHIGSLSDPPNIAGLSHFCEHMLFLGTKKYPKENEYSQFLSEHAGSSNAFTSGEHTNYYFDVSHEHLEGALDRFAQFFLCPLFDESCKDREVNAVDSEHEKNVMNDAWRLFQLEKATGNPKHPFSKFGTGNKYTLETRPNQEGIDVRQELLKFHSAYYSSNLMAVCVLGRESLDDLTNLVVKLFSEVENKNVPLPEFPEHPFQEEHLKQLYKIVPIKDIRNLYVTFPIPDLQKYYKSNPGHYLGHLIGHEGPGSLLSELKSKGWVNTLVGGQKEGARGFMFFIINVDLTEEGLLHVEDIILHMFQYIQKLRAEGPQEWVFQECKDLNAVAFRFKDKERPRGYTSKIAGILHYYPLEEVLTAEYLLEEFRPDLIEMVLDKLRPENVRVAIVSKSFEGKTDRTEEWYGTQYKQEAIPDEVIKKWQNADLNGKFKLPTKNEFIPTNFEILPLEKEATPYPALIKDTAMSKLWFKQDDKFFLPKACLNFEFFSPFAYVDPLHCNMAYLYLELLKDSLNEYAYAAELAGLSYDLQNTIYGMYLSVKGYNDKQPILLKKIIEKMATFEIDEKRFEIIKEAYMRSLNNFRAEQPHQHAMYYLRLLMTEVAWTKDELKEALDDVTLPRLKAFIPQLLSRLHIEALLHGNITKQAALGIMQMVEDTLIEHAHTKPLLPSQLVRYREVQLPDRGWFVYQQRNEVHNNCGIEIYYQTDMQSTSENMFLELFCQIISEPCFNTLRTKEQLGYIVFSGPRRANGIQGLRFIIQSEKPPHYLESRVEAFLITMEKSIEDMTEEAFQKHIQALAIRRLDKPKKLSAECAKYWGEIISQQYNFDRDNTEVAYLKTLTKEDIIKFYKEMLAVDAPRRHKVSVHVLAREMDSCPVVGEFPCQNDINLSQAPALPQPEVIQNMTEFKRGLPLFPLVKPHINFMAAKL
CSN inh – CSN deneddylation inhibition; inhibition, % at 12.5 µM; AID 651999; Purified CSN, SCF-Nedd8-OG deneddylation, fluorescence polarization; actives 0.38% (n = 360,000); Q92905;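 active means pattern-corrected inhibition above about 35%, with an unprinted fluorescence ratio check between 0.5 and 1.5, limit read from the data, passing the limit was not always enough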;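 further: 0% = enzyme with substrate and 100% = substrate without enzyme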
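Test system: Human Csn5 produced in HEK293T cells | Compound: 12.5 µM single point | Times: 90 min, room temperature | Signal: Fluorescence polarization readout | Read-out basis: % inhibition of substrate cleavage by Csn5 | Controls: no-enzyme wells high, enzyme-with-substrate wells low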
IDE cell inh – inhibits human insulin-degrading enzyme in HEK cells; P14735; FAbetaB cleavage, fluorescence polarization; inhibition, % at 5.59 µM; actives 0.41% (n = 320,000);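 active means percent inhibition above the average of all tested compounds plus 3 SD, set per screening campaign, cut at about 16% in these data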;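 further: IDE supplied by intact live HEK cells; FP after avidin binding of uncleaved biotin substrate so inhibition keeps polarization high; 0% = DMSO wells and 100% = 60 µM reference IDE inhibitor Ii1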
TPT1 inh – blocks Candida albicans tRNA 2'-phosphotransferase; inhibition, % at 5 µM; AID 1962; actives 0.81% (n = 300,000); recombinant caTPT1, FP RNA substrate dephosphorylation;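 active means inhibition above the mean of all tested compounds plus 3 SD, set per screening campaign, cut at about 24% in these data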;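 further: plate controls were DMSO alone for no effect and ferristatin control at 100 nM for full effect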
Rpn11 block – inhibitors of human proteasome Rpn11; O00487; human 26S proteasome, Ub4-pepOG fluorescence polarization; 20S core pre-blocked with epoxomicin; inhibition, % at 20 µM; actives 0.59% (n = 360,000);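 active means inhibition at 20 µM, scaled to each plate's controls, above about 33%, limit read from the data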
HNF4A DNA FP – change in binding of human HNF4 alpha to DNA. HNF4a-FITC DNA binding, fluorescence polarization, 1 h. AID 1224865. P41235. activity change, % at 10 µM. actives 0.3% (n = 360,000); in the data active means activity change above about 30%, passing the limit was not always enough
caTPT1 confirm – TPT1 (C. albicans) inhibition, confirmation. inhibition, % at 5 µM. recombinant caTPT1, fluorescence polarization, RNase T1 coupled. shares compounds with TPT1 inh. actives 74% (n = 2,400);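 active means inhibition above the primary screen limit, the mean inhibition of all tested compounds plus 3 SD, cut at about 25% in these data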
RNase T1 counter – counter-screen for TPT1 inhibitors: inhibitors of Aspergillus oryzae RNase T1 | shares compounds with TPT1 inh | RNase T1 cleavage, fluorescence polarization, 1536-well | inhibition, % at 5 µM | actives 83% (n = 2,400);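 active means inhibition above the solvent-only control well mean plus 3 SD, limit set per screening run, cut at about 23% in these data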;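 further: plate controls were DMSO wells with enzyme for no effect and wells without RNase T1 for full effect; inhibitors block cleavage so intact labeled substrate keeps polarization high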
An asterisk follows results filed as active; / = no result shown; + = active, no number. Sampled rows, rich in hits. Any-hit rate of the full collection: about 1.7%.

SMILES | IDE cell activ | CSN inh | IDE cell inh | TPT1 inh | Rpn11 block | HNF4A DNA FP | caTPT1 confirm | RNase T1 counter
O=C(NCc1cccc(C(F)(F)F)c1)c1cccc2c1C(=O)c1ccc(N3CCC(Cc4ccccc4)CC3)cc1S2(=O)=O | -1.4 | -0.9 | 1.7 | / | -19.3 | -19.4 | / | /
C=CCn1c(SCC(=O)N(CC)C2CCS(=O)(=O)C2)nc2ccccc2c1=O (stereo not given) | 0.3 | 0.4 | -2.6 | 52.5* | 1.0 | -4.5 | 12.9 | 14.7
COc1ccc(-n2c(=O)c(CCC(=O)N3CCN(c4cccc(OC)c4)CC3)nc3ccccc32)cc1 | / | -0.1 | / | / | 1.6 | 4.8 | / | /
COc1ccc(C)c2sc(=NC(=O)c3cccc(N4C(=O)CCC4=O)c3)n(C)c12 | 5.8 | 0.7 | 7.1 | 38.0* | -0.8 | 1.3 | -0.5 | 4.7
C(=N\NC1=Nc2cccc3cccc1c23)/c1ccccc1 | -1.1 | 6.5 | 8.7 | 26.3* | -75.5 | 26.0 | 41.8* | 57.7*
COc1ccc(/C=C2/SC(=S)N(Cc3ccccc3)C2=O)cc1O | 2.8 | 0.0 | / | / | -5.3 | 4.4 | / | /
COc1ccc(-n2c(O)c(/C=N/NS(=O)(=O)c3ccc(C)c([N+](=O)[O-])c3)c3ccccc3c2=O)cc1OC | -15.5 | 148.1 | 0.6 | 100.0* | / | 171.8 | 113.8* | 112.5*
c1ccc(COc2cccc(-c3cc4nc(NCc5ccc6c(c5)OCO6)ccn4n3)c2)cc1 | / | 0.9 | / | / | 7.0 | 0.0 | / | /
COC(=O)C[C@@H]1C=C[C@@H](NC(=O)c2ccccc2F)[C@@H](CO)O1 | / | -0.1 | / | / | / | 2.8 | / | /
CCOc1ccc(Br)cc1/C=N/O | -0.8 | -1.5 | -1.8 | -5.7 | 10.5 | 0.1 | / | /
COc1ccccc1NC(=O)Nc1sccc1-c1nc2ccccc2s1 | / | 9.6 | -6.8 | 32.9* | 35.7 | 16.4 | 33.5* | 49.3*
Nc1c(C=C2C=CC(=O)C=C2)c(=O)nc2sc(CC(=O)N3CCOCC3)nn12 | 6.2 | -4.1 | 2.8 | -0.9 | 0.7 | -3.8 | / | /
CCOC(=O)C1(Cc2cccc(F)c2)CCN(Cc2nc(CC)[nH]c2C)CC1 | -1.0 | 30.1 | 5.5 | 87.2* | / | 75.4* | 102.1* | 107.2*
COc1ccc(NC2=Nc3cccc4cccc2c34)cc1OC | -0.7 | 8.7 | -0.9 | 33.1* | 26.5 | 10.4 | 31.2* | 39.5*
O=C(NC(=S)/C(=C1\CCCCCN1)[N+](=O)[O-])c1ccccc1 | 0.0 | -2.6 | -0.8 | / | -4.0 | 1.6 | / | /
CCN1C(=O)[C@@H]2Cc3c([nH]c4ccccc34)C(c3cc(OC)c(OC)c(OC)c3)N2C1=S (stereo not given in full) | -65.8 | 2.6 | 12.9 | 58.0* | / | 26.0 | 64.4* | 73.2*
Cc1cc(C2C(C#N)=C(N)SC(N)=C2C#N)c(C)s1 | -16.5 | 105.6 | 11.9 | 100.8* | / | 85.4 | 46.1* | 59.3*
CC(C)(C)NC(=O)C(C1CC1)n1c(=O)c(-c2ccccc2)nc2ccccc21 (stereo not given) | / | 3.4 | / | / | / | -1.5 | / | /
Cc1ccc(Cn2cc(/C=N/Nc3ccc([N+](=O)[O-])cn3)c3ccccc32)cc1 | 4.0 | 25.4 | -3.4 | 50.9* | 35.4 | 53.7* | 34.0* | 43.5*
CCN(CC)c1ccc(/C=C/c2cccc[n+]2C)c(OC)c1 | -35.6 | 140.1 | 28.4* | 57.8* | / | 179.5 | 62.3* | 67.8*
CC(=O)Oc1c(C)c(OC(C)=O)c2c(c1C(C)=O)OC1CC(=O)C(C(C)=O)=C(O)C21C (stereo not given) | 5.4 | 2.9 | -0.6 | 4.7 | 13.4 | 3.8 | / | /
CCOc1cccc(/C=N/NS(=O)(=O)c2ccc(C)c([N+](=O)[O-])c2)c1O | 1.2 | 0.4 | 4.2 | 94.3* | 1.5 | -7.3 | 1.4 | 6.0
O=C1NC(=S)S/C1=C\c1coc2ccc(O)cc2c1=O | -4.2 | 12.1 | 4.8 | 7.7 | -1.1 | 7.5 | / | /
Cc1cc(SCC(=O)c2cc3ccccc3o2)nc2ccccc12 | -3.5 | 6.7 | 1.6 | 66.5* | / | 9.3 | 6.8 | 6.7
CCCN1C=CC(=C/C=C(\C#N)C(=O)OCC)C=C1 | / | / | 101.3* | 180.6* | / | / | 189.8* | 176.6*
SMILES | IDE cell activ | CSN inh | IDE cell inh | TPT1 inh | Rpn11 block | HNF4A DNA FP | caTPT1 confirm | RNase T1 counter
Cc1cccc(N2CCN(C(=O)c3ccc4c(c3)NC(=O)C(CSCc3cccc(F)c3)N4)CC2)c1C (stereo not given) | / | / | 1.9 | 133.9* | / | / | 131.3* | 125.1*
CCOC(=O)C1(Cc2ccc(Cl)cc2)CCN(C(=O)C2CCCO2)CC1 (stereo not given) | 8.4 | -0.8 | 3.7 | -1.1 | -2.4 | -1.9 | / | /
O=C(NC12CC3CC(CC(C3)C1)C2)c1cc(F)c(F)c(F)c1F | 2.6 | -0.3 | -0.9 | 44.3* | -0.3 | 0.4 | -4.1 | -2.8
COc1cc(OC)cc(C2=Cc3ccccc3C(CC(=O)c3ccco3)N2c2ccc(-c3cccnc3)cc2)c1 (stereo not given) | / | 3.1 | / | / | / | 2.3 | / | /
N#C/C(=C\c1ccc(O)c(O)c1)C(=O)c1ccc(O)c(O)c1 | -1.6 | 167.2 | 4.2 | 26.9* | / | -7.4 | 68.9* | 73.8*
CN(C)C(=C(C#N)C#N)N1CCN(c2ccc(Cl)cc2)CC1 | -6.5 | -3.5 | 0.0 | -3.3 | 3.1 | -0.2 | / | /
CCN(CC)C(=O)C1=C(C)N(CCCOC)C(=O)C(CC(=O)NC2CCCCC2)C1 (stereo not given) | / | 6.1 | / | / | -9.5 | -2.1 | / | /
O=C1CC(C(F)(F)C(F)(F)C(F)(F)C(F)F)=Nc2ccccc2N1 | 0.7 | -1.5 | -4.9 | 75.0* | 0.3 | 6.0 | 8.7 | 14.3
CC(C)(C)C1CCc2c(sc(N)c2C(N)=O)C1 (stereo not given) | -2.2 | 11.1 | 4.7 | 24.5* | 16.0 | 4.0 | 2.0 | 6.8
N#CC(C#N)=C/C(C#N)=C(/N)N1CCN(c2ccc(Cl)cc2)CC1 | -2.2 | 4.1 | 6.2 | 55.8* | 14.3 | 0.9 | 14.7 | 20.6
Cc1cc(C)c2nc(N3CCN(C(=O)c4ccco4)CC3)sc2c1 | -6.9 | 0.5 | 10.2 | -1.9 | -9.7 | 0.7 | / | /
O=C1/C(=C\c2ccc(-c3ccccc3Cl)o2)SC(=S)N1CC1CCCO1 (stereo not given) | 1.5 | 7.3 | 0.7 | 26.7* | 0.1 | -9.0 | 48.2* | 61.0*
CC(=O)Oc1ccc(S(=O)(=O)c2ccc(OC(C)=O)cc2)cc1 | -3.4 | -9.2 | -4.2 | -2.2 | -5.0 | -2.3 | / | /
CCc1ccc(/C=C2/SC(N3CCOCC3)=NC2=O)cc1 | -0.6 | 1.8 | -1.1 | -0.8 | -3.3 | -1.2 | / | /
O=C(c1ccco1)N1CCN(C(=O)C2CCCN(S(=O)(=O)Cc3ccccc3)C2)CC1 (stereo not given) | 1.2 | -0.5 | 7.7 | -0.7 | -7.1 | -1.9 | / | /
Cc1ccnc2c1ccc1cccnc12 | 0.6 | 0.7 | / | / | 9.1 | 0.7 | / | /
CC(C)NC(=O)Nc1ccc2c(c1)C(=O)N([C@H](C)CO)C[C@H](C)[C@@H](CN(C)Cc1ccc3c(c1)OCO3)OCCCC[C@@H](C)O2 | / | 4.1 | / | / | -2.8 | -3.6 | / | /
N#CC(C(=O)NCc1ccccc1)c1nc2ccccc2nc1N1CCCC1 (stereo not given) | 5.5 | -81.6 | 5.3 | 18.4 | / | 26.6 | / | /
O/C(=C\c1ccc2ccccc2n1)c1ccncc1 | -18.6 | 11.0 | 8.7 | 53.4* | 22.5 | 22.7 | 80.9* | 90.4*
